Measurements from ChEMBL document CHEMBL3351777, “Further studies on pyrazolo[1',5':1,6]pyrimido[4,5-d]pyridazin-4(3H)-ones as potent and selective human A1 adenosine receptor antagonists” (Eur J Med Chem, 2015).
Calls of active or inactive are those of the source. The calls are words filed in the database; no cut-off is given here.

What was measured:
Adenosine receptor A1 [1] = biological target: T1, Adenosine receptor A1 (Homo sapiens, UniProt P30542); experiment: Displacement of [3H]DPCPX from human adenosine A1 receptor expressed in CHO cells after 120 mins; format: cell-based
T1 sequence (P30542 whole entry): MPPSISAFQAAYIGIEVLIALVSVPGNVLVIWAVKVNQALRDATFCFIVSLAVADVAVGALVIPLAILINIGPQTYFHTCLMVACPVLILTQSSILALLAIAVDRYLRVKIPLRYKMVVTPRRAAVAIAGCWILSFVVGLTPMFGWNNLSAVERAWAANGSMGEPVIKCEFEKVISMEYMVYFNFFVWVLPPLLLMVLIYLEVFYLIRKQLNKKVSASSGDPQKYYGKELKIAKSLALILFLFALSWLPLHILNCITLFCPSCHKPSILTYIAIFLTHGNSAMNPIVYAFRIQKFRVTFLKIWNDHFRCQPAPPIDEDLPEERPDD

Adenosine receptor A2a [2] = biological target: T2, Adenosine receptor A2a (Homo sapiens, UniProt P29274); experiment: Displacement of [3H]NECA from human adenosine A2A receptor expressed in CHO cells after 120 mins; format: cell-based
T2 sequence (P29274 whole entry): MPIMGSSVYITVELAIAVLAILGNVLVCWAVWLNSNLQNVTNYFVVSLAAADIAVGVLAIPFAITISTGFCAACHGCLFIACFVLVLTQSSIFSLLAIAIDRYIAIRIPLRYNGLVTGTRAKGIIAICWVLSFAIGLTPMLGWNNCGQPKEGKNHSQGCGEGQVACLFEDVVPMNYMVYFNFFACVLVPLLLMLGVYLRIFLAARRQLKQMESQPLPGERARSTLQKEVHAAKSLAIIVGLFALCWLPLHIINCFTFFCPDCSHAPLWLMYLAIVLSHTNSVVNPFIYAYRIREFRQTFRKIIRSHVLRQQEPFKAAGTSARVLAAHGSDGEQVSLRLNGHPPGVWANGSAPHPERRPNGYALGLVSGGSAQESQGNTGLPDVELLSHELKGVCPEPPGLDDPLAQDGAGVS

Adenosine receptor A3 = biological target: T3, Adenosine receptor A3 (Homo sapiens, UniProt P0DMS8); experiment: Displacement of [125I]AB-MECA from human adenosine A3 receptor expressed in CHO cells after 120 mins; format: cell-based
T3 sequence (P0DMS8 whole entry): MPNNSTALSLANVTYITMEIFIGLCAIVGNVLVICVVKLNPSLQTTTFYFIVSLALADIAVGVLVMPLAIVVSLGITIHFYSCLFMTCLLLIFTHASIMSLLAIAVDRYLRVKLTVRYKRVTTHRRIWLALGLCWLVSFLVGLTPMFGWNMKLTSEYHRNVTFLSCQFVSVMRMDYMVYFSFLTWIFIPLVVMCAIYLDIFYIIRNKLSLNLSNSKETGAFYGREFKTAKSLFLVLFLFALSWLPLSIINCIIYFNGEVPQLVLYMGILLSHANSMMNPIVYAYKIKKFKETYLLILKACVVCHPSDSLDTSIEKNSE

Mus musculus [3] = species: Mus musculus; experiment: Toxicity in Swiss albino mouse assessed as change in gross behavior by rotarod test relative to control; format: organism-based; conditions: in vivo
Procedure, shortened: (§1)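 Male Swiss albino mice on the rota-rod, counting falls from the rotating rod at the doses used in passive avoidance. Compared with saline- and CMC-treated mice.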

Mus musculus [4] = species: Mus musculus; experiment: Toxicity in Swiss albino mouse assessed as change in motor coordination by measuring number of falls from the rotating rod by rotarod test relative to control; format: organism-based; conditions: in vivo; procedure, shortened: as §1
Adenosine receptor A2a [5] = biological target: T2, Adenosine receptor A2a; experiment: Displacement of [3H]NECA from human adenosine A2A receptor expressed in CHO cells at 10 uM after 120 mins; format: cell-based
[6] = biological target: T4, Adenosine receptor A3 (Homo sapiens) (UniProt P0DMS8); experiment: Displacement of [125I]AB-MECA from human adenosine A3 receptor expressed in CHO cells at 10 uM after 120 mins; format: cell-based
T4 sequence (whole entry): T3 sequence (P0DMS8 whole entry)

[7] = biological target: T5, Adenosine receptor A1 (Homo sapiens) (UniProt P30542); experiment: Displacement of [3H]DPCPX from human adenosine A1 receptor expressed in CHO cells at 10 uM after 120 mins; format: cell-based
T5 sequence (whole entry): T1 sequence (P30542 whole entry)

[8] = biological target: T5, Adenosine receptor A1 (Homo sapiens); experiment: Antagonist activity at human recombinant adenosine A1 receptor expressed in CHO cells assessed as inhibition of NECA-induced cAMP accumulation at 1 nM to 10 uM after 15 mins by liquid scintillation spectrometry; format: functional, cell-based
Procedure, shortened: (§2)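 Human A1-transfected CHO cells, preincubated 15 min at 37 °C with ADA (1 U/mL) and Ro20-1724 (20 μM). Cells received 1 μM forskolin plus 100 nM NECA, with or without compound (1 nM–10 μM), for 15 min. Stopped with 0.4 N HCl and neutralized with KOH. cAMP was measured by [3H]cAMP (2 nM) binding-protein competition, 150 min at 0 °C, with filtration and scintillation counting. Levels are % of forskolin (100%). Mean ± SEM of ≥3 experiments in duplicate.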

Adenosine receptor A1 [9] = biological target: T1, Adenosine receptor A1; experiment: Antagonist activity at human recombinant adenosine A1 receptor expressed in CHO cells assessed as inhibition of NECA-induced cAMP accumulation after 15 mins by liquid scintillation spectrometry; format: functional, cell-based; procedure, shortened: as §2
[10] = biological target: T6, Adenosine receptor A2b (Homo sapiens) (UniProt P29275); experiment: Antagonist activity at human recombinant adenosine A2B receptor expressed in CHO cells assessed as inhibition of NECA-induced cAMP accumulation at 10 uM after 15 mins by liquid scintillation spectrometry; format: functional, cell-based; set-up: scale not given: the % may be the effect or the level left
T6 sequence (whole entry): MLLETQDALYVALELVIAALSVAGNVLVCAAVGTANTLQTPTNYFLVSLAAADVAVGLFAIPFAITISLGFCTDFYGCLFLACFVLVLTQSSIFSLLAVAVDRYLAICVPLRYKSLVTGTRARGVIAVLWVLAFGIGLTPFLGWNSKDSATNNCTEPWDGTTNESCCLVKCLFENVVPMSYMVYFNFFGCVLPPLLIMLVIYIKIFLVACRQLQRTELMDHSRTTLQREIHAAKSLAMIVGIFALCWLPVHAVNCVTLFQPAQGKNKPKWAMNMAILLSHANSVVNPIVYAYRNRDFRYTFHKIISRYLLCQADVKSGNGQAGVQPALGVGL
Procedure, shortened: (§3)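 CHO cells expressing human A2B receptor, plated about 30000 per well and used after 24 h. Preincubated 15 min at 37 °C in DMEM with ADA (1 U/mL) and Ro20-1724 (20 μM). Compound at 10 μM was tested alone or with an EC50 concentration of NECA determined the same day. cAMP was measured by [3H]cAMP competition with bovine adrenal binding protein. Output is % of cAMP production versus agonist maximal effect.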

[11] = biological target: T6, Adenosine receptor A2b (Homo sapiens); experiment: Agonist activity at human recombinant adenosine A2B receptor expressed in CHO cells assessed as cAMP accumulation at 10 uM after 15 mins by liquid scintillation spectrometry (reference value: 50%); format: functional, cell-based; procedure, shortened: as §3

| Compound | Ki (Adenosine receptor A1 [1]) [nM] | Ki (Adenosine receptor A2a [2]) [nM] | Ki (Adenosine receptor A3) [nM] | Activity (Mus musculus [3]) | Activity (Mus musculus [4]) | inhibition (Adenosine receptor A2a [5]) [%] | inhibition [6] [%] | inhibition [7] [%] | Activity [8] | IC50 (Adenosine receptor A1 [9]) [nM] | Activity [10] [%] | Activity [11] [%] |
| --- | --- | --- | --- | --- | --- | --- | --- | --- | --- | --- | --- | --- |
| O=c1c2ncn3nc(-c4ccccc4)cc3c2c(C2CCCC2)nn1Cc1ccccc1 | 32.3 | 75.5 | 64 | Non-toxic | Non-toxic |  |  |  |  |  |  |  |
| CCc1nc2c(=S)n(Cc3ccccc3)nc(C3CCCC3)c2c2cc(-c3ccccc3)nn12 | 4.7 |  |  | Non-toxic | Non-toxic | 35 | 24 |  |  |  |  |  |
| CCc1nc2c(=O)n(Cc3ccccc3)nc(-c3ccc(Cl)cc3)c2c2cc(-c3ccccc3)nn12 |  |  |  | Non-toxic | Non-toxic | 10 | 51 | 35 | inactive |  |  |  |
| Cc1nc2c(=O)n(Cc3ccccc3)nc(-c3cccs3)c2c2cc(-c3ccccc3)nn12 |  | 2600 |  | Non-toxic | Non-toxic |  | 15 | 21 |  |  |  |  |
| Cc1nc2c(=O)n(Cc3ccccc3)nc(C3CCCC3)c2c2cc(-c3ccccc3)nn12 | 6.2 |  |  | Non-toxic | Non-toxic | 53 | 41 |  |  | 5.1 |  |  |
| Cc1nc2c(=S)n(Cc3ccccc3)nc(C3CCCC3)c2c2cc(-c3ccccc3)nn12 |  |  |  | Non-toxic | Non-toxic | 18 | 13 | 51 |  |  |  |  |
| S=c1c2ncn3nc(-c4ccccc4)cc3c2c(C2CCCCC2)nn1Cc1ccccc1 | 9.5 |  |  | Non-toxic | Non-toxic | 8 | 31 |  |  |  | 58.9 | 4.8 |
| S=c1c2ncn3nc(-c4ccccc4)cc3c2c(C2CCCC2)nn1Cc1ccccc1 | 12.9 |  |  | Non-toxic | Non-toxic | 37 | 54 |  |  |  |  |  |
| O=c1c2ncn3nc(-c4ccccc4)cc3c2c(-c2cccnc2)nn1Cc1ccccc1 |  |  |  | Non-toxic | Non-toxic |  | 21 |  |  |  |  |  |
| Cc1nc2c(=O)n(Cc3ccccc3)nc(-c3ccc(Cl)cc3)c2c2cc(-c3ccccc3)nn12 |  |  |  | Non-toxic | Non-toxic | 28 | 25 | 24 |  |  |  |  |
| Cc1nc2c(=S)n(Cc3ccccc3)nc(C3CCCCC3)c2c2cc(-c3ccccc3)nn12 |  |  |  | Non-toxic | Non-toxic | 0 | 30 | 33 |  |  |  |  |
| CCc1nc2c(=O)n(Cc3ccccc3)nc(-c3ccsc3)c2c2cc(-c3ccccc3)nn12 |  |  |  | Non-toxic | Non-toxic | 41 | 36 | 5 |  |  |  |  |
| Cc1nc2c(=O)n(Cc3ccccc3)nc(-c3ccsc3)c2c2cc(-c3ccccc3)nn12 |  |  |  | Non-toxic | Non-toxic | 57 | 37 | 8 |  |  |  |  |
| CCc1nc2c(=S)n(Cc3ccccc3)nc(C3CCCCC3)c2c2cc(-c3ccccc3)nn12 |  |  |  | Non-toxic | Non-toxic | 0 | 42 |  |  |  |  |  |
| O=c1c2ncn3nc(-c4ccccc4)cc3c2c(-c2ccsc2)nn1Cc1ccccc1 |  | 69.2 |  | Non-toxic | Non-toxic |  | 24 | 26 |  |  |  |  |
| CCc1nc2c(=O)n(Cc3ccccc3)nc(C3CCCCC3)c2c2cc(-c3ccccc3)nn12 | 15.2 |  |  | Non-toxic | Non-toxic | 0 | 40 |  |  |  |  |  |
| CCc1nc2c(=O)n(Cc3ccccc3)nc(-c3cccs3)c2c2cc(-c3ccccc3)nn12 |  |  |  | Non-toxic | Non-toxic | 65 | 30 | 16 | inactive |  |  |  |
| O=c1c2ncn3nc(-c4ccccc4)cc3c2c(-c2cccs2)nn1Cc1ccccc1 |  | 51 |  | Non-toxic | Non-toxic |  | 16 | 45 |  |  |  |  |
| O=c1c2ncn3nc(-c4ccccc4)cc3c2c(-c2ccc(Cl)cc2)nn1Cc1ccccc1 |  |  |  | Non-toxic | Non-toxic | 56 | 31 | 26 |  |  |  |  |
| CCc1nc2c(=O)n(Cc3ccccc3)nc(C3CCCC3)c2c2cc(-c3ccccc3)nn12 | 3.5 | 662 |  | Non-toxic | Non-toxic |  | 43 |  |  |  |  |  |
| Cc1nc2c(=O)n(Cc3ccccc3)nc(C3CCCCC3)c2c2cc(-c3ccccc3)nn12 | 9.5 |  |  | Non-toxic | Non-toxic | 7 | 35 |  |  |  | 57.8 | 2.1 |
| O=c1c2ncn3nc(-c4ccccc4)cc3c2c(C2CCCCC2)nn1Cc1ccccc1 | 172 |  | 308 | Non-toxic | Non-toxic | 56 |  |  |  |  |  |  |
